According to ChEMBL document CHEMBL1136796 (J Med Chem, 2003):
Counter-ions that a name gives are not always drawn.

Tests used:
[1] = target: Tubulin (Sus scrofa, UniProt P02554+P02550); assay: In vitro inhibition of maximum porcine tubulin assembly rate after 20 min at 37 degrees C; assay type: functional
[2] = test system: K562; assay: In vitro inhibitory concentration against human chronic myelogenous leukemia K562 cell growth; assay type: functional, cell-based
[3] = test system: NCI-H460; assay: Tested for induction of cellular death in Human lung H-460 tumor cell line in Propidium Iodide Monolayer Assay; assay type: functional, cell-based
How it was run: (§1)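 Propidium iodide monolayer assay: cells seeded at 1 × 10^5 or 5 × 10^4 cells/mL, 24 h recovery, drug in triplicate for 3–6 days by doubling time; PI 25 μg/mL added, fluorescence (ex 530/em 620 nm) read before and after freezing at −18 °C for 24 h; viable cells from the difference; % T/C versus concentration.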

[4] = test system: MAXF401 cell line; assay: Tested for induction of cellular death in Human breast 401NL tumor cell line in Propidium Iodide Monolayer Assay; assay type: functional, cell-based; how it was run: as §1
[5] = test system: MCF7; assay: Tested for induction of cellular death in Human breast MCF-7 tumor cell line in Propidium Iodide Monolayer Assay; assay type: functional, cell-based; how it was run: as §1
[6] = test system: LXFL 529; assay: Tested for induction of cellular death in Human lung LXF 529L tumor cell line in Propidium Iodide Monolayer Assay; assay type: functional, cell-based; how it was run: as §1
[7] = test system: Lung LXF 629L tumor cell line; assay: Tested for induction of cellular death in Human lung LXF 629L tumor cell line in Propidium Iodide Monolayer Assay; assay type: functional, cell-based; how it was run: as §1
[8] = test system: SF-268; assay: Tested for induction of cellular death in Human ZNS SF-268 tumor cell line in Propidium Iodide Monolayer Assay; assay type: functional, cell-based; how it was run: as §1
[9] = test system: RXF 944; assay: Tested for induction of cellular death in Human renal RXF 944L tumor cell line in Propidium Iodide Monolayer Assay; assay type: functional, cell-based; how it was run: as §1
[10] = species on record: Sus scrofa; assay: In vitro inhibitory concentration against tubulin assembly; assay type: functional
[11] = test system: KB; assay: Cytotoxic activity against cellular metabolic activity of Cervix KB/HeLa tumor cell line using XTT proliferation assay after incubation with the compound for 48 h; assay type: functional, cell-based; settings: Homo sapiens
[12] = test system: SF-268; assay: Cytotoxic activity against cellular metabolic activity of Glioma SF-268 tumor cell line using XTT proliferation assay after incubation with the compound for 48 h; assay type: functional, cell-based; settings: Homo sapiens, SF-268, 48 h
[13] = test system: RKO; assay: Cytotoxic activity against human colon adenocarcinoma RKO cells with ectopic inducible expression of cyclin-dependent kinase inhibitor p27kip1; assay type: functional, cell-based
[14] = test system: RKO; assay: Cytotoxic activity against human colon adenocarcinoma RKO cells without ectopic inducible expression of cyclin-dependent kinase inhibitor p27kip1; assay type: functional, cell-based
[15] = test system: LT12 tumor cell line; assay: Antiproliferative activity against LT12 phenotype LT12 MDR tumor cell line; assay type: functional, cell-based; settings: Rattus norvegicus
[16] = test system: L1210; assay: Antiproliferative activity against L1210 phenotype L1210 VCR tumor cell line; assay type: functional, cell-based; settings: Mus musculus
[17] = test system: L1210; assay: Antiproliferative activity against L1210 tumor cell line; assay type: functional, cell-based; settings: Mus musculus
[18] = test system: SK-OV-3; assay: Cytotoxic activity against cellular metabolic activity of Ovary SKOV3 tumor cell line using XTT proliferation assay after incubation with the compound for 48 h; assay type: functional, cell-based; settings: Homo sapiens, SK-OV-3, 48 h
[19] = test system: P388/ADR; assay: Antiproliferative activity against P388 phenotype P388 ADR tumor cell line; assay type: functional, cell-based; settings: Mus musculus
[20] = test system: NCI-H460; assay: Cytotoxic activity against cellular metabolic activity of Lung NCI-H460 tumor cell line using XTT proliferation assay after incubation with the compound for 48 h; assay type: functional, cell-based; settings: Homo sapiens, NCI-H460, 48 h
How it was run: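 NCI-H460 human lung tumor cells seeded at 1 × 10^3 cells/well in microtiter plates and exposed to a range of compound concentrations for 48 h. Proliferation read as cellular metabolic activity by XTT. At least two replicates (n = 2); IC50 obtained from dose–response curves by nonlinear regression.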

[21] = test system: LT12 tumor cell line; assay: Antiproliferative activity against LT12 tumor cell line; assay type: functional, cell-based; settings: Rattus norvegicus
[22] = test system: P388 (Mus musculus); assay: Antiproliferative activity against P388 tumor cell line
[23] = test system: HeLa (Homo sapiens); assay: Effective concentration required to arrest propidium iodide stained KB/HeLa cells in G2/M phase

**Q.** `COc1ccc(CC2c3ccccc3C(=O)c3ccccc32)cc1OC(=O)c1ccccc1` was tested. Which IC50 [1] did it give?
**A.** > 10000 nM

**Q.** What does the source list for `O=C1c2ccccc2C(=Cc2ccccc2)c2ccccc21`?
**A.** IC50 [2]: 2000 nM; IC50 [1]: 4400 nM

**Q.** For `O=C1c2ccccc2C(=Cc2ccc3c(c2)OCO3)c2ccccc21`, which IC50 [2] is on record?
**A.** 900 nM

**Q.** `COc1ccc(C=C2c3ccccc3C(=O)c3ccccc32)cc1` was tested. Which IC50 [3] did it give?
**A.** 500 nM

**Q.** And the IC50 [4]?
**A.** 300 nM

**Q.** And the IC50 [5]?
**A.** 560 nM

**Q.** And the IC50 [6]?
**A.** 260 nM

**Q.** What about the IC50 [7] of the same compound?
**A.** 130 nM

**Q.** And the IC50 [8]?
**A.** 890 nM

**Q.** What about the IC50 [9] of the same compound?
**A.** 700 nM

**Q.** And the IC50 [2]?
**A.** 60 nM

**Q.** What about the IC50 [1] of the same compound?
**A.** 760 nM

**Q.** And the IC50 [10]?
**A.** < 1000 nM

**Q.** Which IC50 [2] does the source give for `CC(C)(C)c1cc(C=C2c3ccccc3C(=O)c3ccccc32)cc(C(C)(C)C)c1O` here?
**A.** 39000 nM

**Q.** `COC(=O)Nc1nc2cc(C(=O)c3cccs3)ccc2[nH]1` [NOCODAZOLE] was tested. Which IC50 [11] did it give?
**A.** 140 nM

**Q.** What about the IC50 [12] of the same compound?
**A.** 300 nM

**Q.** What about the IC50 [13] of the same compound?
**A.** > 10000 nM

**Q.** And the IC50 [14]?
**A.** 110 nM

**Q.** What about the IC50 [15] of the same compound?
**A.** 50 nM

**Q.** And the IC50 [16]?
**A.** 70 nM

**Q.** And the IC50 [17]?
**A.** 60 nM

**Q.** What about the IC50 [18] of the same compound?
**A.** 170 nM

**Q.** What about the IC50 [19] of the same compound?
**A.** 50 nM

**Q.** And the IC50 [20]?
**A.** 150 nM

**Q.** And the IC50 [21]?
**A.** 300 nM

**Q.** And the IC50 [22]?
**A.** 70 nM

**Q.** What about the EC50 [23] of the same compound?
**A.** 82 nM

**Q.** How did the IC50 [1] turn out when `COc1cc(CC2c3ccccc3C(=O)c3ccccc32)cc(OC)c1` was run?
**A.** 10000 nM

**Q.** What does the source list for `CC[C@]1(O)C[C@@H]2CN(CCc3c([nH]c4ccccc34)[C@@](C(=O)OC)(c3cc4c(cc3OC)N(C)[C@H]3[C@@](O)(C(N)=O)[C@H](O)[C@]5(CC)C=CCN6CC[C@]43[C@@H]65)C2)C1` [VINDESINE]?
**A.** IC50 [15]: 260 nM; IC50 [16]: > 5000 nM; IC50 [17]: 20 nM; IC50 [19]: 1100 nM; IC50 [21]: 1 nM; IC50 [22]: 10 nM

**Q.** Which IC50 [3] does the source give for `O=C1c2ccccc2C(=Cc2ccc(O)c(O)c2)c2ccccc21` here?
**A.** < 10 nM

**Q.** And the IC50 [4]?
**A.** 210 nM

**Q.** What about the IC50 [5] of the same compound?
**A.** 40 nM

**Q.** And the IC50 [6]?
**A.** 1620 nM

**Q.** And the IC50 [7]?
**A.** 260 nM

**Q.** What about the IC50 [8] of the same compound?
**A.** 1160 nM

**Q.** And the IC50 [9]?
**A.** 30 nM

**Q.** What about the IC50 [2] of the same compound?
**A.** 60 nM

**Q.** What about the IC50 [1] of the same compound?
**A.** 1800 nM

**Q.** With `O=C1c2ccccc2C(=Cc2ccc([N+](=O)[O-])cc2)c2ccccc21` as the compound, how does the IC50 [2] read?
**A.** 3000 nM

**Q.** Which results are given for `CC(=O)O[C@H]1C(=O)[C@@]2(C)[C@H]([C@H](OC(=O)c3ccccc3)[C@]3(O)C[C@H](OC(=O)[C@H](O)[C@@H](NC(=O)c4ccccc4)c4ccccc4)C(C)=C1C3(C)C)[C@]1(OC(C)=O)CO[C@@H]1C[C@@H]2O` [PACLITAXEL]?
**A.** IC50 [11]: 10 nM; IC50 [12]: 10 nM; IC50 [13]: > 3000 nM; IC50 [14]: 10 nM; IC50 [15]: 400 nM; IC50 [16]: > 5000 nM; IC50 [17]: 60 nM; IC50 [18]: 10 nM; IC50 [19]: > 5000 nM; IC50 [20]: 10 nM; IC50 [21]: 6 nM; IC50 [22]: 40 nM; EC50 [23]: 54 nM

**Q.** What does the source list for `O=C1c2ccccc2C(=Cc2ccc(OCc3ccccc3)cc2)c2ccccc21`?
**A.** IC50 [2]: 22000 nM; IC50 [1]: > 10000 nM

**Q.** With `COc1cc(CC2c3ccccc3C(=O)c3ccccc32)cc(OC)c1OC` as the compound, how does the IC50 [2] read?
**A.** > 80000 nM

**Q.** And the IC50 [1]?
**A.** > 10000 nM

**Q.** What does the source list for `COC(=O)c1cc(C=C2c3ccccc3C(=O)c3ccccc32)ccc1O`?
**A.** IC50 [2]: 1400 nM; IC50 [1]: > 10000 nM

**Q.** Which IC50 [3] does the source give for `COc1cc(C=C2c3ccccc3C(=O)c3ccccc32)ccc1O` here?
**A.** 2360 nM

**Q.** And the IC50 [4]?
**A.** 1510 nM

**Q.** What about the IC50 [5] of the same compound?
**A.** 2520 nM

**Q.** What about the IC50 [6] of the same compound?
**A.** 3230 nM

**Q.** What about the IC50 [7] of the same compound?
**A.** 2070 nM

**Q.** What about the IC50 [8] of the same compound?
**A.** 2970 nM

**Q.** And the IC50 [9]?
**A.** 2830 nM

**Q.** What about the IC50 [2] of the same compound?
**A.** 1400 nM

**Q.** And the IC50 [1]?
**A.** 630 nM

**Q.** What about the IC50 [10] of the same compound?
**A.** < 1000 nM

**Q.** Which IC50 [2] does the source give for `COc1ccc(C=C2c3ccccc3C(=O)c3ccccc32)c(O)c1` here?
**A.** 70 nM

**Q.** What about the IC50 [1] of the same compound?
**A.** 1200 nM

**Q.** What about the IC50 [10] of the same compound?
**A.** 1200 nM

**Q.** Which IC50 [2] does the source give for `CC[C@]1(O)C[C@@H]2CN(CCc3c([nH]c4ccccc34)[C@@](C(=O)OC)(c3cc4c(cc3OC)N(C)[C@H]3[C@@](O)(C(=O)OC)[C@H](OC(C)=O)[C@]5(CC)C=CCN6CC[C@]43[C@@H]65)C2)C1` [VINBLASTINE SULFATE] here?
**A.** 1 nM

**Q.** How did the IC50 [2] turn out when `CCOC(=O)c1ccc(C=C2c3ccccc3C(=O)c3ccccc32)cc1` was run?
**A.** 700 nM

**Q.** Which IC50 [2] does the source give for `O=C1c2ccccc2C(=Cc2cc(Br)c(O)c(Br)c2)c2ccccc21` here?
**A.** 160 nM

**Q.** And the IC50 [1]?
**A.** 480 nM
